This is a sample that favours compounds with a hit; in the whole collection about 3.3% have one here.
FXN GAA850 act = FXN promoter activators, primary screen, cell-based, luciferase luminescence, HEK293 lucGAA850; HEK293 lucGAA850 FXN promoter luciferase reporter, 24 h; percent of 10 µM SAHA response; activation, % at 6 µM; 360,000 compounds, 0.56% hits; AID 540364, 2011;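 active = activation above the average of all compounds screened plus 3 SD, cutoff fixed separately per campaign, cut at about 7.5% in these data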;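 also: 0% = DMSO wells and 100% = 10 µM SAHA wells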
STAT3 act = IL-6 driven STAT3 reporter potentiators, primary screen, U3A cells, luciferase, luminescence, MLSCN library | IL-6 STAT3-luciferase reporter; 100% = signal with IL-6 EC80 alone | activation (% of control), % at 5.6 µM | 190,000 compounds, 0.91% hits | AID 871, 2007;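 active = activation above the screen-wide mean of compound activation plus 3 SD, cut at about 130% in these data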;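 also: 0% = background luminescence of wells with medium and substrate only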
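Assay system – human STAT1-deficient U3A cells with stable STAT3-luciferase reporter · Also added – IL-6 (33 ng/mL) · Schedule – compound 1 h, then IL-6 6 h at 37 °C · Technique – reporter luminescence signal · Evaluation – % activation versus median of IL-6-stimulated wells · Benchmarks – IL-6-only wells as 100% reference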
AHR act = AHR activators, primary screen, cell-based, luminescence, luciferase reporter, human; Aryl hydrocarbon receptor (Homo sapiens), P35869; AHR-responsive luciferase reporter cells; activation, % at 5 µM; 320,000 compounds, 2.5% hits; AID 2796, 2010; in the data active = activation above about 47%;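 also: 0% = vehicle wells and 100% = reference agonist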
ABCB6 inh 2 = ABCB6 transporter inhibitors, primary screen, K562-ABCB6 cells, flow cytometry, MLPCN library. ATP-binding cassette sub-family B member 6 (Homo sapiens), Q9NP58. K562-ABCB6 porphyrin accumulation, 1 h; active compounds read low. fluorescence ratio to DMSO, % at 10 µM. 360,000 compounds, 0.19% hits. AID 602162, 2011;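 active = fluorescence ratio to DMSO below 75%, the collection mean minus 3 SD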;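 also: signal is porphyrin accumulated inside mitochondria; 100% equals median channel fluorescence of DMSO control wells; lower ratio means ABCB6 inhibition with less porphyrin fluorescence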
Target sequence (Q9NP58 whole entry, looked up): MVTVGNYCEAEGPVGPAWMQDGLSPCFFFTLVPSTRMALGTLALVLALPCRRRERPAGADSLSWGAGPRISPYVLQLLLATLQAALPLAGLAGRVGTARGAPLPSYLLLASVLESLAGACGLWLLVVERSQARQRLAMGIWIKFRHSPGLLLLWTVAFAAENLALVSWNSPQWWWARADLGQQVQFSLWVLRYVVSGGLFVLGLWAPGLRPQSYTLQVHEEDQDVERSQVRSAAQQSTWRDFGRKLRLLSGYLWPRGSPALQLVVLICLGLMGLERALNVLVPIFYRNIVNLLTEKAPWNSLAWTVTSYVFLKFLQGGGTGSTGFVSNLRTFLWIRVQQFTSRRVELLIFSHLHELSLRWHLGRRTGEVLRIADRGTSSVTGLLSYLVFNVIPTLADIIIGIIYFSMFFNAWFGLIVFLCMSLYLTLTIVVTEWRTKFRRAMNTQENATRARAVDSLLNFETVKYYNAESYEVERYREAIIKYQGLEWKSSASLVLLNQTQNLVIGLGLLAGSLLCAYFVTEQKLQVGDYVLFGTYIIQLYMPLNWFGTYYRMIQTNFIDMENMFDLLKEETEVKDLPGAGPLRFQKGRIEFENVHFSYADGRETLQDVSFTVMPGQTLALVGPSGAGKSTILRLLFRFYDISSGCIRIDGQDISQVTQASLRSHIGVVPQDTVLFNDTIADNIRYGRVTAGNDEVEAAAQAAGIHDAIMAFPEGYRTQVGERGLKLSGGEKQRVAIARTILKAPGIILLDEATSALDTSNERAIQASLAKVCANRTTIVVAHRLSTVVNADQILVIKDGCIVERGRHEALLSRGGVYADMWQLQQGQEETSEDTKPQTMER
GAA30 counter = GAA30 FXN promoter activators, confirmation, counter-screen for GAA850 frataxin promoter activator project, cell-based, luminescence, HEK293, lucGAA30, triplicate; shares compounds with FXN GAA850 act; HEK293 lucGAA30 FXN promoter luciferase, 24 h; DMSO = 0%, 5 µM ipriflavone = 100%; activation, % at 6 µM; 1,900 compounds, 66% hits;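 active = mean activation above the mean of solvent-only control wells plus 3 SD, cut at about 22% in these data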;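 also: counterscreen of GAA850 promoter hits where activity marks nonselective or luminescence artifacts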
FXN GAA850 conf = FXN GAA850 promoter activators in reporter cells, confirmation, cell-based, luminescence, HEK293 lucGAA850, triplicate | shares compounds with FXN GAA850 act | activation, % at 6 µM | AID 588351, 2011 | 1,900 compounds, 86% hits | HEK293 lucGAA850 FXN promoter luciferase reporter, 24 h; 100% = activation by SAHA;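 active = mean activation above a set limit taken from the primary screen, cut at about 8% in these data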;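 also: 0% = DMSO wells and 100% = 10 µM SAHA wells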
* = called active by the depositor; / = no result given.

SMILES | FXN GAA850 act | STAT3 act | AHR act | ABCB6 inh 2 | GAA30 counter | FXN GAA850 conf
COc1ccc(CNC(=O)C/C(C)=N/NC(=O)COc2ccc(Br)cc2)cc1 | 0 | 109 | 13 | 97 | / | /
C=CCn1c2ccccc2c(=O)c2cc(C#CC[C@@H](C)O)ccc21 | 11* | / | 41 | 93 | 127* | 44*
O=C(CCNC(=O)c1ccc(Cl)cc1)Nc1ccccc1N1CCCC1 | 0 | / | 0 | 88 | / | /
CN(C(=O)c1cccc(NC(=O)Cc2ccc(NC(=O)C3CCCN(S(=O)(=O)c4cccc([N+](=O)[O-])c4)C3)cc2)c1)C1CCC1 (stereo not drawn) | -3 | / | / | 103 | / | /
c1ccc(C2=Nn3c(nnc3-c3cc(-c4ccccc4)n[nH]3)SC2)cc1 | 8.3* | 86 | 0 | 103 | 41* | 23*
COc1ccc(S(=O)(=O)NCC(=O)Nc2cccc(C)c2C)cc1OC | -1 | 96 | 0 | 103 | / | /
CCOc1ccc(-c2cn3ccccc3n2)cc1[N+](=O)[O-] | 9.2* | 97 | -5 | 107 | 121* | 40*
COc1ccccc1NS(=O)(=O)c1cc(NC(=O)/C=C/c2cccs2)ccc1N1CCOCC1 | 9.9* | 115 | 31 | 97 | -9 | 6
Nc1nc(COC(=O)c2ccc3c(c2)OCCO3)nc(Nc2ccccc2)n1 | 1 | / | 0 | 91 | / | /
Cc1nc(-c2c(-c3ccc(O)cc3O)noc2C(F)(F)F)cs1 | -4 | 78 | -1 | 100 | / | /
CCc1nc2sc(C#N)c(N)c2c2c1CCCC2 | 10* | 100 | 4 | 103 | 14 | 14*
O=C(C[C@H]1C/C=C\CC[C@H](Cc2ccc(F)cc2)C(=O)OC[C@@H]2CCCN2C1=O)N[C@H](CO)Cc1ccccc1 | -1 | / | -1 | 99 | / | /
COc1ccc(-c2nnsc2N2C(=O)c3ccccc3C2=O)cc1 | 1 | / | 1 | 88 | / | /
Cc1ccc(-c2nn(-c3ccccc3)cc2/C=N/NS(=O)(=O)c2ccccc2)cc1 | 8.4* | 93 | 3 | 98 | 81* | 23*
CS/C(N)=N/N=C/c1cc(C)ccc1O | 8.6* | / | 4 | 96 | 122* | 38*
CC(=O)Nc1cccc(OCC(=O)Nc2sccc2C(N)=O)c1 | 9.8* | / | 25 | 99 | 109* | 36*
CNc1nc2ccccc2n(C)c1=O | 1 | 102 | -1 | 114 | / | /
COc1ccc(Cn2nnnc2CN(Cc2cc3cccc(C)c3[nH]c2=O)C2CCCC2)cc1 | 7.8* | 115 | 27 | 98 | 18 | 6
CCC(=O)Nc1cc2c(cc1Cl)-c1ccccc1C2 | 8.4* | / | / | 103 | 85* | 31*
c1csc(CSc2nc3ccccc3s2)c1 | 7.7* | 107 | 26 | 88 | 122* | 39*
Cc1ccc(/C=N\Nc2cn[nH]c(=O)c2Cl)cc1 | 11* | 85 | 2 | 96 | 104* | 32*
CC1=CC(=C(C#N)c2nc3ccccc3s2)C=C(C)N1CC1CCCO1 (stereo not drawn) | 7.8* | 106 | 25 | 98 | 39* | 32*
COc1ccc(-c2nn3c(-c4ccccc4)nnc3s2)cc1 | 1 | 105 | -4 | 98 | / | /
Cc1ccccc1CS(=O)(=O)c1nnc([C@H](Cc2ccccc2)NC(=O)OC(C)(C)C)o1 | 12* | 95 | -2 | 94 | -21 | 6
COC(=O)Oc1ccc(/C=C/C(=O)OC(C)C)cc1OC(=O)OC | 11* | 98 | -4 | 96 | 52* | 32*
SMILES | FXN GAA850 act | STAT3 act | AHR act | ABCB6 inh 2 | GAA30 counter | FXN GAA850 conf
CCOC(CNC(=O)c1cccn2c(=O)c3c(C)c(C)sc3nc12)OCC | -1 | / | 8 | 97 | / | /
Nc1ccc2nc(-c3ccccc3)c(-c3ccccc3)nc2c1 | 14* | / | 8 | 118 | -5 | 11*
Cc1cc(C)n(CC(=O)N/N=C/c2cccc([N+](=O)[O-])c2)n1 | 2 | 93 | 2 | 93 | / | /
Cc1cccnc1C1=NOC(Cc2ccccc2)C(=O)N1CCOc1ccc(F)cc1 (stereo not drawn) | -2 | / | / | 101 | / | /
Cc1cc(-c2nnco2)c(C)n1-c1ccc(F)cc1 | 7.7* | 99 | 0 | 100 | 53* | 22*
N#CCCCc1cn(-c2nc3ccccc3s2)nn1 | / | / | / | 126 | / | /
CN(C)Cc1ccc(-c2nc3cccc4c3n2CCNC4=O)cc1 | 7.8* | / | 12 | 111 | 25* | 50*
CC(=O)Nc1ccc(SCC(=O)Nc2cc(C)on2)cc1 | 2 | 108 | -3 | 97 | / | /
COc1ccc(-c2cc(C(=O)NCC3CCCO3)c3cc(C)ccc3n2)cc1 (stereo not drawn) | 7.6* | 103 | 6 | 93 | 68* | 22*
CCCC(=O)Nc1ccc(-c2nc3cc(C)c(C)cc3o2)cc1 | 9.8* | 88 | -8 | 98 | 108* | 48*
Cc1c(C(=O)NCCC2=CCCCC2)cccc1[N+](=O)[O-] | 4 | 110 | 9 | 101 | / | /
COc1ccc(-c2cnn3c4c(c(C)nc23)CCN4C(C)C)cc1OC | 9.8* | 104 | 20 | 93 | 80* | 36*
COc1ccc(CCNC(=O)c2cccc(NC(=O)CC3SC(N4CCCCC4)=NC3=O)c2)cc1OC (stereo not drawn) | 0 | / | 6 | 98 | / | /
Cc1cc(=O)oc2cc(OCC(=O)NCCCn3ccnc3)ccc12 | 2 | / | 4 | 96 | / | /
O=C(N/N=C/C(Br)=C/c1ccccc1)c1cnccn1 | 8.9* | / | 2 | 91 | 107* | 39*
CCCCn1nnnc1C1(C)CCC(=O)N1Cc1cccnc1 (stereo not drawn) | / | / | / | 94 | / | /
O=[N+]([O-])c1ccc(-c2cn3ccccc3n2)cc1 | 9.2* | / | -2 | 98 | 108* | 50*
CC1=NN(c2ccccc2)C(=O)/C1=C\C=C\c1ccccc1 | 8.6* | / | 5 | 93 | 19 | 14*
O=C(Nc1ccc(Br)cc1)/C(=C/c1cccc([N+](=O)[O-])c1)NC(=O)C1CCCCC1 | -4 | 88 | -2 | 101 | / | /
CC(=O)N1CC(=O)N=C1SCC(=O)Nc1nc(C)c(-c2ccccc2)s1 | 8.0* | 101 | 11 | 88 | 44* | 22*
COc1ccc(C2=Nn3c(nnc3-c3ccccc3F)SC2)cc1OCC1CC1 | -2 | / | 34 | 92 | / | /
CC[C@@H]1CC2=C(C(=O)OC(C)(C)O2)[C@H](c2ccc(F)cc2)O1 | / | / | / | 98 | / | /
COCCn1cc(-c2csc(N)n2)c2ccccc21 | -1 | / | 14 | 111 | / | /

Bioassay records from PubChem BioAssay.
